# WNV NS2B-NS3 inh: WNV NS2B-NS3 proteinase inhibition; P06935; WNV NS2B-NS3 protease, fluorogenic substrate Ex360/Em465; stronger effect = lower value; z-score (test concentration not listed); 65,000 compounds, 0.18% hits; in the data active = z-score below about -3
# D1 mod: D1 dopamine receptor (human) allosteric modulation; AID 641; P21728; 58,000 compounds, 5.9% hits; HEK293 D1, CRE-luciferase, dopamine EC30 potentiation; actives deviate in either direction; B-score at 10 µM;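 active = luminescence count or its row- and column-corrected plate score outside the 99.7% band of the plate's sample wells, on either side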
# AP ELISA ortho: alternative pathway complement inhibition, orthogonal assay. Human serum alternative complement pathway, LPS-coated ELISA, C3 deposition; tested in compound mixtures. inhibition, % at 5 µM. 62,000 compounds, 0.08% hits. AID 1235;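 active = inhibition above 30% in each of the two pooled mixtures holding the compound, so the lower value exceeds 30%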;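 also: 0% = serum in Mg-EGTA without compound and 100% = EDTA serum blank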
#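 Test system – human serum alternative complement pathway, C3 deposition on LPS-coated wells · Buffer or medium – diluted human serum in Mg2+-EGTA GVB++ · Compound dosing – 5 µM each compound, pools of ten, 50 µM per pool · Schedule – 1 h serum-compound exposure at 37 °C · Measured by – Anti-C3 ELISA, OD 450 nm · Read-out basis – percent inhibition of C3 deposition onto LPS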
# DAT uptake mod: changed human dopamine transporter uptake under cocaine IC80; Q01959; LLC-PK1 hDAT cells, [14C]-dopamine uptake with cocaine IC80; actives deviate in either direction; B-score at 10 µM; 110,000 compounds, 1.3% hits;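 active = Z score or B-score, a plate-position-corrected score, falls beyond the plate's 99.7% confidence bounds, in either direction; inactive = both scores lie inside the 99.7% bounds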;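 also: scored against the spread of the other compound wells on the same plate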
# Target sequence (Q01959 whole entry, looked up): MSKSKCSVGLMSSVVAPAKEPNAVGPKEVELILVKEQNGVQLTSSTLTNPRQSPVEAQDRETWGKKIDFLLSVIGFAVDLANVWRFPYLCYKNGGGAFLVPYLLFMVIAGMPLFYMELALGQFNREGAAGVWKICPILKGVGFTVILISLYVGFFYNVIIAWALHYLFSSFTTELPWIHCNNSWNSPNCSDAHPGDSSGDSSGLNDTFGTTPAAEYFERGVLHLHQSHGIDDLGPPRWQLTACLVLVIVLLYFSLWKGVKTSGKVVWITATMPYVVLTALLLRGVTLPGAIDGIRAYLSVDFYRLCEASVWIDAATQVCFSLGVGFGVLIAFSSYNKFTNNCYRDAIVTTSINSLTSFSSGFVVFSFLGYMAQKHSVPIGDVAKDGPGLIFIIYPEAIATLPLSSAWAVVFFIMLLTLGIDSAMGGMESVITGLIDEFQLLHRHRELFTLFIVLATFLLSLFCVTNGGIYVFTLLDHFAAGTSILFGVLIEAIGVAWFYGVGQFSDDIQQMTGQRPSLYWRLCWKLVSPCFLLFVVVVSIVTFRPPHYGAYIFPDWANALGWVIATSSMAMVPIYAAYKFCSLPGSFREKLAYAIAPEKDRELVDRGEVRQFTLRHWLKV
# An asterisk follows results filed as active; · = not tested or not shown. The full list was thinned out, with hits kept by preference.
SMILES,WNV NS2B-NS3 inh,D1 mod,AP ELISA ortho,DAT uptake mod
Cc1ccc(-n2ncc3c(N4CCCC4)ncnc32)c(C)c1,-0.73,·,·,-0.2
CSc1nnc(-c2ccc(F)cc2)o1,0.06,-1.1,-4,0.39
O=C(CC1C(=O)NC2CCCCC2N1C(=O)c1ccc(F)cc1)Nc1ccccc1 (stereo unspecified),·,·,·,2.9*
NCCCCCc1nnc(SCc2ccc(Cl)c(Cl)c2)o1,·,·,·,0.78
Cc1noc(C)c1CSCC(=O)N1CCN(c2ccc([N+](=O)[O-])cc2)CC1,·,·,·,0.68
CC(=O)C1C(c2ccc(F)c(F)c2)NC(=O)NC1(O)C(F)(F)F (stereo unspecified),-0.92,-0.12,·,-0.42
Cn1c(=O)c2c(nc(NCc3ccccc3)n2C)n(C)c1=O,-0.77,2.3,3,-0.14
COc1ccc(C(C(=O)NC(C)(C)C)N(C(=O)CNC(=O)c2cccs2)c2ccc(C)cc2)cc1OC (stereo unspecified),·,·,·,0.82
CN=C(Nc1ccccc1OC)SC1CC(=O)N(c2ccc(C(=O)OC)cc2)C1=O (stereo unspecified),·,·,·,2.4*
Cc1ccc(C(=O)NCCc2csc(C)n2)cc1,·,·,·,2.6*
Cn1c(=O)c2c(nc(NCc3ccccc3)n2CCCc2ccccc2)n(C)c1=O,0.15,-3.1*,17,0.49
Cc1cc(C(=O)CN2C(=O)C3CC=CCC3C2=O)c(C)n1-c1ccccc1 (stereo unspecified),0.59,-3.6*,13,0.79
c1ccc(-n2ncc3c(N4CCCCC4)ncnc32)cc1,0.62,-6.9*,-16,0.1
Cc1ccc(-n2nnnc2-c2cnoc2-c2cccc(F)c2)cc1,·,·,·,0.49
Clc1ccc(-c2nnc(NC3=NCCCCC3)o2)cc1,-0.65,-5.8*,18,0.3
COc1cccc(-c2nnc3n2N=C(c2cc(OC)ccc2OC)CS3)c1,·,·,1,0.77
CCCCc1ccc(-c2ccc(C)cc2O)nc1,0.5,-5.3*,19,0.01
CC(C)(C)OC(=O)NCCCC[C@H](NC(=O)c1nc[nH]c1C(=O)N1CCN(c2ccccc2)CC1)C(=O)OC(C)(C)C,·,·,·,1.2
Cn1c(N)cc(=O)n(Cc2ccccc2)c1=O,·,·,·,-1.1
Cc1nc(C)c(C(=O)NCc2ccccc2Cl)o1,-0.07,-0.97,7,-0.11
CCOC(=O)c1c(NC(=O)c2ccco2)sc2c1CCCC2,0.16,1.4,5,-1.6
Cc1ccc2c(CC(=O)OCc3csc(C)n3)coc2c1,0.0064,0.019,9,-7.4*
O=C(c1cc2c(=O)oc3ccccc3c2s1)N1CCN(c2ccccn2)CC1,0.27,-0.037,-1,·
N#CC(c1ccc(Cl)cc1)c1ccc2c(C(F)(F)F)cc(C(F)(F)F)nc2n1 (stereo unspecified),·,·,·,-3.7*
Cn1cc(Cl)c(C(=O)N2CCN(c3ncccn3)CC2)n1,0.0052,-0.8,9,-1.5
SMILES,WNV NS2B-NS3 inh,D1 mod,AP ELISA ortho,DAT uptake mod
CC(C)COc1ccc(-c2nnc(-c3ccco3)o2)cc1,0.6,-5.5*,5,0.57
c1ccc(-c2ccc(-c3nc(-c4ccccn4)no3)cc2)cc1,0.09,-9.6*,11,0.3
Clc1ccc(Cl)c(-c2nn3c(COc4ccccc4)nnc3s2)c1,-0.36,2.8,0,-0.58
CN(CCOc1ccc(-c2ccn(S(=O)(=O)c3cccc4ccccc34)n2)cc1)c1ccccn1,·,·,·,-8.3*
COC(=O)CCCC1=CC2=CC(=O)C(C)(OC(=O)c3cccs3)C(=O)C2=CN1C1CC1 (stereo unspecified),·,·,·,-0.34
CCOC(=O)c1ccc(N2C(=O)C3CC=CCC3C2=O)cc1 (stereo unspecified),-0.98,0.29,1,7.9*
O=C(Cn1cccc1C(=O)c1ccccc1)NCc1ccco1,1.1,-3.5*,6,-0.8
Cc1ccc2nc(NC(=O)CCn3c(=O)sc4ccccc43)sc2c1,·,·,·,2
CCCCN(CCCNC(=O)c1ccc2nc(N3CCOCC3)sc2c1)Cc1ccccc1,·,·,·,2.6*
C=CCNc1sc(C(=O)c2ccc(C)cc2)c(N)c1C#N,·,·,·,0.042
CCCCOC(=O)n1c(SCC(=O)N(CC)CC)nc2ccccc21,-0.05,0.83,-9,3.9*
CCN(CC)CCNC(=O)c1c(O)c2cc(OC)c(OC)cc2[nH]c1=O,1.4,-1.5,20,·
CCC(=O)Nc1cc(C)c(NC(=O)C23CC4CC(CC(C4)C2)C3)cn1,-0.68,0.13,17,1.7
Cc1ccc(-c2nc(-c3ccccn3)no2)cc1Cl,-0.47,-4.4*,5,-0.5
COC(=O)c1ccccc1NC1=C/C(=N\S(=O)(=O)c2cccs2)c2ccccc2C1=O,·,·,·,-3*
CCOc1ccccc1N1CCN(c2nc3ccccc3nc2C(C#N)C(=O)OC)CC1 (stereo unspecified),0.12,-4.3*,-3,-1.7
CC[C@H](C)C(C(=O)N1CCN(C(=O)OC(C)(C)C)CC1)n1cc(C(Cc2ccc(O)cc2)NC(=O)OC(C)(C)C)nn1 (stereo partly specified),·,·,·,1.6
COc1cccc(N=Cc2c[nH][nH]c2=O)c1,·,·,·,-7.7*
Cc1ccc(C(C)C)c(OCC(O)CN2CC(C)OC(C)C2)c1 (stereo unspecified),0.12,-3.5*,·,-0.016
CCOc1ccc2nc(NC(=O)CCC(=O)c3cccs3)sc2c1,·,·,·,-0.51
CC(C)n1c(SCc2ccc(Cl)cc2)nc2c1c(=O)[nH]c(=O)n2C,-1.4,1.9,-3,-3.1*
Cn1c(C(=O)NCCN2CCCCCC2)cc2c(=O)n(C)c3ccccc3c21,0.65,-0.26,9,-0.069
COC(=O)c1ccc(C(=O)OC)c(NC(=O)COC(=O)CC2CC3CCC2C3)c1 (stereo unspecified),·,·,·,0.23
COc1ccccc1S(=O)(=O)Cc1ccc(C(=O)N2CCN(c3ccc(C)cc3)C(C)C2)o1 (stereo unspecified),0.14,-2.8*,-2,1.6
c1ccc(-c2noc(-c3cccc4ccccc34)n2)nc1,-0.89,-2.8*,24,0.87
SMILES,WNV NS2B-NS3 inh,D1 mod,AP ELISA ortho,DAT uptake mod
CCOC(=O)C1=C(C)NC2=C(C(=O)CC(C)(C)C2)C1c1cccc(C)n1 (stereo unspecified),-0.71,0.81,11,-1
Cc1ccc2nc(N/N=C/c3ccccc3C#N)nc(-c3ccccc3)c2c1,·,·,·,3.1*
CN(C)C(CNS(=O)(=O)c1ccc(Br)cc1)c1cccnc1 (stereo unspecified),1.2,·,17,-8.9*
CCOCCn1c(SCc2ccccc2)nc2c1c(=O)[nH]c(=O)n2C,-1.1,0.26,5,-0.12
O=c1c2ccccc2nnn1CSc1nnc(COc2ccc(Cl)cc2)n1Cc1ccco1,0.16,0.28,10,-1.3
O=C(Nc1ccc2ccccc2c1)c1cnccn1,-0.14,-2*,13,-0.1
CCOC(=O)c1nnn(CC(=O)N2N=C(c3ccc(Cl)cc3)CC2c2ccccc2)c1C(=O)OCC (stereo unspecified),·,·,·,1.2
CC1=C(C(=O)OCCOc2ccccc2)C(c2ccc(C)o2)C2=C(CC(C)(C)CC2=O)N1 (stereo unspecified),-0.22,0.17,1,3.7*
Cc1cccc(-n2ncc3c(N4CCC5(CC4)OCCO5)ncnc32)c1,0.02,-1.1,-7,-0.4
CCCc1[nH][nH]c(=O)c1C(c1cccc(Cl)c1)C(C#N)C#N (stereo unspecified),-0.5,·,5,-9.4*
COc1ccc(-c2noc3c2-c2nc(-c4ccc(Br)cc4)sc2CC3)cc1,·,·,·,0.31
CCSc1cc(C2C(C(=O)OC)=C(C)NC3=C2C(=O)CCC3)c(C)o1 (stereo unspecified),-0.0056,-1.1,10,0.8
C#CCOCCOCCOCCNc1nc(N2CCN(C(=O)C([C@@H](C)CC)n3cc(C(N)CO)nn3)CC2)nc(N2CCN(C(=O)C([C@@H](C)CC)n3cc(C(N)COC(=O)C(F)(F)F)nn3)CC2)n1 (stereo partly specified),·,·,·,-0.052
CCCN(CCC)S(=O)(=O)c1ccc(C(=O)N2CCCc3ccccc32)cc1,·,·,·,-0.28
CCc1cc2cc(C(=O)N3CCN(Cc4ccccc4)CC3)sc2s1,-1.4,0.32,2,2.6*
CCOC(=O)n1c(SCC(N)=O)nc2ccccc21,·,·,·,1.2

# Source: PubChem (several laboratories)
